The test system of series [1] is poly-ubiquitinated proteins in HeLa cervical cancer cells. The series can be described thus: Immunoblot analysis of poly-ubiquitinated proteins in HeLa cells. Conditions: eight hours treatment. Format: cell-based, human. A digest of the protocol:
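HeLa cells were grown in DMEM with 10% FBS, penicillin and streptomycin at 5% CO2, then treated for 8 h with or without test compound at several concentrations. Bortezomib served as the positive control. Poly-ubiquitinated proteins were detected by immunoblot, with β-actin as the loading control.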

Series [2] deals with HeLa cells. The series can be described thus: Washout experiment, residual cell viability. Format: cell-based, human. The conditions noted are these: HeLa cells briefly treated. A digest of the protocol: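 HeLa cells grown in DMEM with 10% FBS, penicillin/streptomycin, 5% CO2. Cells were briefly exposed to the test compound or bortezomib (reversible-inhibitor reference), then washed out; non-washout cultures served as comparison. Viability was read by XTT: seeded at 1,000 cells/well, 4 h with XTT labeling mixture, absorbance at 450 nm. Run in triplicate, mean ± SE.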

Series [3] relates to ME180 cervical cancer cells (HPV58+). The series can be described thus: XTT cell viability assay, ME180. The conditions noted are these: 48 hours. Type of series: cell-based, human. On the technique in general: Formazan colour is commonly taken as a measure of viable cells.
Series [4] has as its system trypsin-like (T-like) activity of proteasomes isolated from LCLs. The series can be described thus: Proteasome trypsin-like activity, fluorogenic substrate Boc-LRR-AMC. Type of series: biochemical. Conditions: 10 µM compound. In outline: (§1)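 Proteasomes came from lymphoblastoid cells lysed by glass-bead vortexing in Tris pH 7.5, MgCl2, DTT, ATP and sucrose buffer. They were semipurified by centrifugation and 100,000g ultracentrifugation. Preparations were pretreated with test compound for 30 min at 37°C, then assayed 45 min at 37°C with Suc-LLVY-AMC (CT-like), Boc-LRR-AMC (T-like) or Ac-YVAD-AMC (PGPH/caspase-like). Reactions were SDS-quenched and read at ex 380/em 440 nm. Results are % inhibition versus untreated; IC50 is the mean of three determinations.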

Series [5] relates to HeLa cervical cancer cells. As to the kind of experiment: Combination with Bortezomib, XTT viability, isobologram / combination index. Type of series: cell-based, human.
Series [6] concerns the target Cathepsin D (Homo sapiens, UniProt P07339). The series can be described thus: Residual Cathepsin D activity in HeLa cells. Type of series: cell-based. The conditions noted are these: concentrations up to 50 µM.
The test system of series [7] is HeLa cervical cancer cells. As to the kind of experiment: Cellular morphology by phase contrast microscopy. Format: cell-based, human. Conditions: combination of Bortezomib (5nM)+compound 2 (1 µM), 48 hours.
For series [8], the system named is Calpain. The series can be described thus: Residual Calpain activity in HeLa cells. The conditions noted are these: concentrations up to 50 µM. Format: cell-based, human.
Series [9] deals with SiHa cervical cancer cells (HPV16+). The series can be described thus: XTT cell viability assay, SiHa. Format: cell-based, human. Conditions: 48 hours.
Series [10] deals with Ub-FL reporter in HeLa cervical cancer cells. The series can be described thus: Ubiquitin-Firefly luciferase. Type of series: cell-based, human. Conditions: combination of Bortezomib (5nM) and compound 2 (1µM). In outline: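 HeLa cells were transfected with either the Ub-FL reporter (four ubiquitin G76V copies fused N-terminal to firefly luciferase) or the CMV-FL control. They were replated 24 h later at 1×10^4 cells/well and left 18 h to attach. Cells then received bortezomib 5 nM, test compound 1 µM, or both for 6 h. Lysate luciferase was read as RLU, given as % of control, from three independent experiments with SE.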

Series [11] concerns primary human Keratinocytes. As to the kind of experiment: XTT cell viability assay, primary Keratinocytes. Format: cell-based. The conditions noted are these: 48 hours.
The test system of series [12] is chymotrypsin-like (CT-like) activity of proteasomes isolated from LCLs. The series can be described thus: Proteasome chymotrypsin-like activity, fluorogenic substrate Suc-LLVY-AMC. Type of series: biochemical. The conditions noted are these: 10 µM compound. In outline:
as §1

Series [13] has as its system peptidylglutamyl peptide hydrolyzing-like (PGPH-like) activity of proteasomes isolated from LCLs. The series can be described thus: Proteasome PGPH-like activity, fluorogenic substrate Ac-YVAD-AMC. Format: biochemical. The conditions noted are these: for inhibition of PGPH-like activity of 20S proteasome: 10 µM compound; for IC50: read-out: Isolated enzyme IC50(µM) PGPH-like, proteasomes isolated from LCLs, average of three independent determinations. In outline:
as §1

The results in this text go back to publication PMC3204583 (Journal of medicinal chemistry, 2010).

SMILES strings stand for the structures.

A word on the IC50: it is the concentration that gives 50% inhibition.

Cathepsin D, sequence (P07339 65-412): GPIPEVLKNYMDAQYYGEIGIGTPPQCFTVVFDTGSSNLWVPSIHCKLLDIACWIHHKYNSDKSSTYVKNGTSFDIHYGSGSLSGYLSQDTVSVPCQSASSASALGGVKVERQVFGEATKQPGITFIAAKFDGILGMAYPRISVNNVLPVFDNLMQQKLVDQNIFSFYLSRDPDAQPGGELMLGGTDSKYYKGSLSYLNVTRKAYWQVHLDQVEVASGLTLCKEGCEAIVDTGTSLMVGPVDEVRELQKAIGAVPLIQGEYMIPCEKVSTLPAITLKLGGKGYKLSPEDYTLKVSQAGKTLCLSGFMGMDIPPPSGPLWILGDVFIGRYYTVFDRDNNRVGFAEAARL

On to `CC(C)C[C@H](NC(=O)[C@H](Cc1ccccc1)NC(=O)c1cnccn1)B(O)O` [Bortezomib, reference compound], for which, in series [1], the “levels of poly-ubiquitinated proteins” value was “increase”. The “cell viability after washout compared to non-washout cultures” value in series [2] is listed as “partial recovery in cell viability”.
Regarding `O=C1/C(=C/c2ccc(Cl)c(Cl)c2)CN(C(=O)N[C@@H](Cc2ccccc2)C(=O)O)C/C1=C\c1ccc(Cl)c(Cl)c1` [Compound 2], the “effect on viability of ME180” value in series [3] was “dose-dependent drop”. Besides, the “inhibition of trypsin-like (T-like) activity of 20S proteasome” value (“inhibition of trypsin-like” for short) in [4] is “nearly fully abrogated”. The “Combination Index (CI)” value in [5] (Bortezomib 3.95 nmol/L / compound 2 2.5 mM/L) was 0.6; in series [5] (Bortezomib 6.125 nmol/L / compound 2 1.64 mM/L), 0.6; in series [5] (Bortezomib 7.5 nmol/L / compound 2 1.06 mM/L), 0.59. In series [5] (checker board dilution series, XTT), the “interaction of the combination with Bortezomib by isobologram analysis” value was “highly synergistic”. Moreover, the “inhibitory capacity toward Cathepsin D activity” value in series [6] is recorded as “no inhibitory capacity”. Besides, the “morphological changes compared to single treatment alone” value in series [7] was “greater apoptotis-associated morphological changes”. For the same compound, the “inhibitory capacity toward Calpain activity” value in series [8] is listed as “no inhibitory capacity”. Also, in series [9], the “effect on viability of SiHa” value was “dose-dependent drop”. For the same compound, in series [10], the “stabilization of the Ub-FL degron compared to single agents alone” value is recorded as “significantly enhance the stabilization”. The “effect on viability of primary human Keratinocytes” value in series [11] is reported as “minimal effects”. In addition, the “cell viability after washout compared to non-washout cultures” value in series [2] is reported as “partial recovery in cell viability”. For the same compound, the “inhibition of chymotrypsin-like (CT-like) activity of 20S proteasome” value (shortened to “inhibition of chymotrypsin-like”) in series [12] is “nearly fully abrogated”. The “inhibition of PGPH-like activity of 20S proteasome” value in series [13] is reported as “nearly fully abrogated”.
As to `O=C1/C(=C/c2ccc(Cl)c(Cl)c2)CN(C(=O)N[C@@H](Cc2ccc(O)cc2)C(=O)O)C/C1=C\c1ccc(Cl)c(Cl)c1` [Compound 3], the “inhibition of trypsin-like” value in series [4] is listed as “partial inhibition”. Also, the “inhibition of chymotrypsin-like” value in [12] was “partial inhibition”. Also, in series [13], the “inhibition of PGPH-like activity of 20S proteasome” value is reported as “partial inhibition” and the IC50 was greater than 10 µM.
Take `CC(C)C[C@H](NC(=O)N1C/C(=C\c2ccc(Cl)c(Cl)c2)C(=O)/C(=C/c2ccc(Cl)c(Cl)c2)C1)C(=O)O` [Compound 4]: the “inhibition of trypsin-like” value in series [4] is “partial inhibition”. Moreover, the “inhibition of chymotrypsin-like” value in series [12] is “partial inhibition”. Moreover, in series [13], the “inhibition of PGPH-like activity of 20S proteasome” value is reported as “partial inhibition” and the IC50 is greater than 10 µM.
As for `O=C(O)CC[C@H](NC(=O)N1C/C(=C\c2ccc(Cl)c(Cl)c2)C(=O)/C(=C/c2ccc(Cl)c(Cl)c2)C1)C(=O)O` [Compound 5], the “levels of poly-ubiquitinated proteins” value in [1] is on record as “no changes”.
